Data set [1] relates to Mus musculus. Briefly: Effect of compound on total white blood cell count in BDG1 male mice, after intraperitoneal administration at a dose of 68.0 mg/kg on day 3. The data set is classed as functional. Summed up: (§1)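 Single ip dose given on day 0 to BDG₁ male mice. Total white blood cell count measured on days 3, 5 and 7, expressed as % change from control. Highest dose was at the LD₅₀, or at twice the optimal dose where so footnoted. Significance reported at p ≤ 0.05 and p ≤ 0.01. D marks death of one or more mice.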

For data set [2], the system named is Mus musculus. The data set is described as follows: Effect of compound on total white blood cell count in BDG1 male mice, after intraperitoneal administration at a dose of 68.0 mg/kg on day 5. In kind it is functional. Summed up: as §1
Data set [3] deals with Mus musculus. The data set is described as follows: Effect of compound on total white blood cell count in BDG1 male mice, after intraperitoneal administration at a dose of 68.0 mg/kg on day 7. In kind it is functional. Summed up:
as §1

For data set [4], the system named is Mus musculus. The data set is described as follows: Effect of compound on total white blood cell count in BDG1 male mice, after intraperitoneal administration at a dose of 51 mg/kg on day 5. The data set is classed as functional. Put shortly: as §1
Data set [5] concerns Mus musculus. Briefly: Effect of compound on total white blood cell count in BDG1 male mice, after intraperitoneal administration at a dose of 51 mg/kg on day 3. The data set is classed as functional. Put shortly:
as §1

Data set [6] relates to Mus musculus. Briefly: Effect of compound on total white blood cell count in BDG1 male mice, after intraperitoneal administration at a dose of 51 mg/kg on day 7. In kind it is functional. Summed up: as §1
Data set [7] deals with Mus musculus. Briefly: Antitumor activity against P-388 murine leukemia cells in CDF1 female mice after intraperitoneal administration at the specified optimal dose of 12.8 mg/kg. The data set is classed as functional.
A short description of data set [8]: Therapeutic ratio is expressed as ratio of optimal dose and minimum effective dose. The data set is classed as ADME. Conditions: mouse; read-out: TR. Put shortly:
(§2)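 10⁶ P-388 ascites cells implanted ip in CDF₁ female mice. Six mice per dose, 10 saline-injected controls, and a concurrent mitomycin C reference group. %T/C = median survival time of treated/control × 100. MED is the lowest dose giving %T/C > 125. Therapeutic ratio = optimal dose/MED.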

Data set [9] has as its system Mus musculus. Briefly: Effect of compound on total white blood cell count in BDG1 male mice, after intraperitoneal administration at a dose of 1.3 mg/kg on day 5. In kind it is functional. Summed up:
(§3)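 BDG₁ male mice received a single ip dose on day 0. The dose series topped out at the LD₅₀ level, or at twice the optimal dose for some agents. Total white blood cell count was taken on days 3, 5 and 7 and expressed as % change from untreated controls. Significance was set at p ≤ 0.05 or p ≤ 0.01.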

Data set [10] relates to Mus musculus. The data set is described as follows: Effect of compound on total white blood cell count in BDG1 male mice, after intraperitoneal administration at a dose of 1.3 mg/kg on day 7. The data set is classed as functional. Put shortly: as §3
For data set [11], the system named is Mus musculus. Briefly: Effect of compound on total white blood cell count in BDG1 male mice, after intraperitoneal administration at a dose of 1.3 mg/kg on day 3. In kind it is functional. Summed up:
as §3

In data set [12] the test system is Mus musculus. The data set is described as follows: Effect of compound on total white blood cell count in BDG1 male mice, after intraperitoneal administration at a dose of 1.7 mg/kg on day 3. The data set is classed as functional. Summed up: as §3
For data set [13], the system named is Mus musculus. The data set is described as follows: Effect of compound on total white blood cell count in BDG1 male mice, after intraperitoneal administration at a dose of 1.7 mg/kg on day 5. The data set is classed as functional. Summed up: as §3
For data set [14], the system named is Mus musculus. Briefly: Effect of compound on total white blood cell count in BDG1 male mice, after intraperitoneal administration at a dose of 1.7 mg/kg on day 7. The data set is classed as functional. Put shortly:
as §3

Data set [15] is filed under the species Mus musculus. Briefly: Degree of leukopenia produced by compound is assessed form Percent change in white cells on days 5. In kind it is functional. Summed up: as §3
For data set [16], the system named is Mus musculus. Briefly: Effect of compound on total white blood cell count in BDG1 male mice, after intraperitoneal administration at a dose of 0.96 mg/kg on day 3. The data set is classed as functional. Summed up: as §3
Data set [17] concerns Mus musculus. The data set is described as follows: Effect of compound on total white blood cell count in BDG1 male mice, after intraperitoneal administration at a dose of 0.96 mg/kg on day 5. The data set is classed as functional. Put shortly:
as §3

Data set [18] deals with Mus musculus. The data set is described as follows: Effect of compound on total white blood cell count in BDG1 male mice, after intraperitoneal administration at a dose of 0.96 mg/kg on day 7. The data set is classed as functional. Put shortly:
as §3

The species entered for data set [19] is Mus musculus. Briefly: Half-wave potential produced by the compound at their optimal dose. The data set is classed as functional. Also noted: unit not given here.
The test system of data set [20] is Mus musculus. The data set is described as follows: Minimum effective dose that show activity against P-388 murine leukemia cells in CDF1 female mice, after intraperitoneal administration (optimal dose is 3.2 mg/kg). In kind it is functional. Conditions: P388, ip, read-out: MED. Put shortly: as §2
Data set [21] concerns Mus musculus. The data set is described as follows: Antitumor activity against P-388 murine leukemia cells in CDF1 female mice after intraperitoneal administration at the specified optimal dose of 3.2 mg/kg. In kind it is functional.
The species named for data set [22] is Mus musculus. Briefly: Degree of leukopenia produced by compound is assessed form Percent change in white cells on day 3. In kind it is functional. Put shortly:
as §3

Data set [23] relates to Mus musculus. The data set is described as follows: Effect of compound on total white blood cell count in BDG1 male mice, after intraperitoneal administration at a dose of 4.22 mg/kg on day 3. In kind it is functional.
The subject of data set [24] is Mus musculus. Briefly: Effect of compound on total white blood cell count in BDG1 male mice, after intraperitoneal administration at a dose of 4.22 mg/kg on day 5. The data set is classed as functional.
Data set [25] deals with Mus musculus. The data set is described as follows: Effect of compound on total white blood cell count in BDG1 male mice, after intraperitoneal administration at a dose of 4.22 mg/kg on day 7. The data set is classed as functional.
Data set [26] has as its system Mus musculus. Briefly: Effect of compound on total white blood cell count in BDG1 male mice, after intraperitoneal administration at a dose of 3.16 mg/kg on day 3. The data set is classed as functional.
In data set [27] the test system is Mus musculus. The data set is described as follows: Effect of compound on total white blood cell count in BDG1 male mice, after intraperitoneal administration at a dose of 3.16 mg/kg on day 5. In kind it is functional.
Data set [28] relates to Mus musculus. The data set is described as follows: Effect of compound on total white blood cell count in BDG1 male mice, after intraperitoneal administration at a dose of 3.16 mg/kg on day 7. The data set is classed as functional.
Data set [29] deals with Mus musculus. Briefly: Effect of compound on total white blood cell count in BDG1 male mice, after intraperitoneal administration at a dose of 5.63 mg/kg on day 5. In kind it is functional.
Data set [30] concerns Mus musculus. Briefly: Effect of compound on total white blood cell count in BDG1 male mice, after intraperitoneal administration at a dose of 5.63 mg/kg on day 7. In kind it is functional.
Data set [31] has as its system Mus musculus. Briefly: Effect of compound on total white blood cell count in BDG1 male mice, after intraperitoneal administration at a dose of 5.63 mg/kg on day 3. The data set is classed as functional.
The test system of data set [32] is Mus musculus. Briefly: Effect of compound on total white blood cell count in BDG1 male mice, after intraperitoneal administration at a dose of 7.5 mg/kg on day 3. The data set is classed as functional.
Data set [33] relates to Mus musculus. The data set is described as follows: Effect of compound on total white blood cell count in BDG1 male mice, after intraperitoneal administration at a dose of 7.5 mg/kg on day 5. The data set is classed as functional.
Data set [34] has as its system Mus musculus. Briefly: Effect of compound on total white blood cell count in BDG1 male mice, after intraperitoneal administration at a dose of 7.5 mg/kg on day 7. In kind it is functional.
For data set [35], the system named is Mus musculus. The data set is described as follows: Number of tumored survivors, 45 days after administration of compound at a dose of 1 mg/kg/day in mice. The data set is classed as functional.
Data set [36] deals with Mus musculus. The data set is described as follows: Number of tumored survivors, 45 days after administration of compound at a dose of 8 mg/kg/day in mice. In kind it is functional.
Data set [37] concerns Mus musculus. Briefly: Activity of compound dose of 4 mg/kg/day against Murine B-16 Melanocarcinoma in mice. The data set is classed as functional.
The test system of data set [38] is Mus musculus. The data set is described as follows: Activity of compound dose of 8 mg/kg/day against Murine B-16 Melanocarcinoma in mice. In kind it is functional.
Data set [39] has as its system Mus musculus. The data set is described as follows: Activity of compound dose of 0.5 mg/kg/day against Murine B-16 Melanocarcinoma in mice. In kind it is functional.
The subject of data set [40] is Mus musculus. Briefly: Activity of compound dose of 1 mg/kg/day against Murine B-16 Melanocarcinoma in mice. The data set is classed as functional.
For data set [41], the system named is Mus musculus. Briefly: Number of cured survivors, 45 days after administration of compound at a dose of 1 mg/kg/day in mice. In kind it is functional.
The test system of data set [42] is Mus musculus. Briefly: Activity of compound dose of 2 mg/kg/day against Murine B-16 Melanocarcinoma in mice. The data set is classed as functional.

What is called T/C is the result in the treated group divided by that in the control group, in per cent.

On to `COC12[C@@H]3N[C@@H]3CN1C1=C(C(=O)C(NCCCl)=C(C)C1=O)[C@@H]2COC(N)=O` (stereo partly specified), for which the Change in the data set on Mus musculus [1] is reported as -71%; in the data set on Mus musculus [2], -63%; with Mus musculus [3] it was -35%; in the data set with Mus musculus [4], -61%; in the data set on Mus musculus [5], -55%; with Mus musculus [6], -23%. Also, the T/C in the data set on Mus musculus [7] turned out to be 190%. Moreover, the selectivity ratio in [8] was 8.
Regarding `COC1=C(C)C(=O)C2=C(C1=O)[C@@H](COC(N)=O)[C@@]1(OC)[C@H]3N[C@H]3CN21` [MITOMYCIN A], the Change in the data set with Mus musculus [9] was -15%; with Mus musculus [10], -9%; in the data set with Mus musculus [11], -12%; in the data set with Mus musculus [12], -28%; in the data set on Mus musculus [13], -24%; with Mus musculus [14], 5%. Besides, the Change in the data set filed under Mus musculus [15] is recorded as -2%; in the data set on Mus musculus [16] it was -11%; in the data set on Mus musculus [17] it was -25%; with Mus musculus [18], 4%. For the same compound, the E1/2 in the data set listed under Mus musculus [19] is -0.21. In the data set on Mus musculus [20], the minimal effective dose amounted to 0.05 mg/kg. For the same compound, the T/C in the data set on Mus musculus [21] turned out to be 180%. In [8], the selectivity ratio amounted to 64.
Regarding `CO[C@@]12[C@H](COC(N)=O)C3=C(C(=O)C(C)=C(N)C3=O)N1C[C@@H]1N[C@@H]12` [MITOMYCIN], the Change is -42% in the data set listed under Mus musculus [22]; -55% in the data set with Mus musculus [23]; -53% with Mus musculus [24]; -1% with Mus musculus [25]; -48% in the data set on Mus musculus [26]; -42% in the data set with Mus musculus [27]. Besides, the Change is recorded as -38% in the data set on Mus musculus [28]; -58% in the data set with Mus musculus [29]; -26% with Mus musculus [30]; -57% with Mus musculus [31]; -58% in the data set with Mus musculus [32]; -67% in the data set on Mus musculus [33]. For the same compound, in the data set with Mus musculus [34], the Change is listed as -53%. This compound displayed an E1/2 in the data set filed under Mus musculus [19] of -0.45. Besides, the minimal effective dose in the data set with Mus musculus [20] came to 0.2 mg/kg. The Survivors in the data set with Mus musculus [35], in the data set with Mus musculus [36] and with Mus musculus [41] was 1 each time. For the same compound, the T/C amounted to 193% in the data set with Mus musculus [37]; 164% with Mus musculus [38]; 178% in the data set on Mus musculus [21]; 122% in the data set on Mus musculus [39]; 136% in the data set with Mus musculus [40]; 159% in the data set with Mus musculus [42].
